Data from ChEMBL document CHEMBL2412955, “Synthesis and antibacterial activities of N-substituted-glycinyl 1H-1,2,3-triazolyl oxazolidinones” (2013).
Values after ≈ are worked out from the molar mass of the structure shown.

What was measured:
Assay type in all cases: functional
[1] = system: Staphylococcus aureus; experiment: Antibacterial activity against Staphylococcus aureus ATCC 25923 after 18 hrs by […] in presence of human plasma; conditions: ATCC 25923, Plasma
How it was run: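 To gauge plasma protein binding and/or plasma instability, MIC was determined in Mueller-Hinton broth containing 50% human plasma. Linezolid served as a reference agent. Ratio compares this MIC with the MIC obtained without plasma.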

[2] = system: Moraxella catarrhalis; experiment: Antibacterial activity against Moraxella catarrhalis clinical isolate 2824 after 18 hrs by NCCLS agar dilution method; conditions: clinical isolate 2824, 18 h
How it was run: (§1)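 NCCLS agar dilution on Mueller-Hinton agar with 5% sheep blood added to support growth. Drug dilutions 0.12–64 µg/ml. Test agents in 80% DMSO in water, linezolid in 40% water in ethanol. Final inoculum 10^7 CFU/ml, 18 h at 35 °C. MIC read as the lowest concentration with no visible growth.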

[3] = system: Staphylococcus; experiment: Antibacterial activity against methicillin-resistant coagulase-negative Staphylococcus after 18 hrs by NCCLS agar dilution method
How it was run: (§2)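 Clinical isolates were tested by agar dilution on Mueller-Hinton agar with drug dilutions from 0.12 to 64 µg/ml. Test compounds were dissolved in 80% DMSO in water. Final inoculum was 10^7 CFU/ml, incubated at 35 °C for 18 h. MIC was the lowest concentration inhibiting visible growth.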

[4] = system: Moraxella catarrhalis; experiment: Antibacterial activity against Moraxella catarrhalis clinical isolate 1 after 18 hrs by NCCLS agar dilution method; conditions: clinical isolate 1, 18 h; how it was run: as §1
[5] = system: Staphylococcus aureus; experiment: Antibacterial activity against Staphylococcus aureus ATCC 25923 after 18 hrs by NCCLS agar dilution method; conditions: ATCC 25923, 18 h
How it was run: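 Plain Mueller-Hinton agar, agar dilution per NCCLS, concentrations 0.12–64 µg/ml. Test agents in 80% DMSO in water, linezolid in 40% water in ethanol, vancomycin in water. Final inoculum 10^7 CFU/ml, 35 °C for 18 h. MIC = lowest concentration inhibiting visible growth.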

[6] = system: Escherichia coli; experiment: Antibacterial activity against Escherichia coli ATCC 25922 after 18 hrs by NCCLS agar dilution method; conditions: ATCC 25922, 18 h
How it was run: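 Agar dilution per NCCLS on Mueller-Hinton agar, drug dilutions 0.12–64 µg/ml. Linezolid dissolved in 40% water in ethanol, vancomycin in water, test agents in 80% DMSO in water. Inoculum 10^7 CFU/ml (final), incubated 35 °C for 18 h. MIC is the lowest concentration preventing visible growth.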

[7] = system: Staphylococcus; experiment: Antibacterial activity against methicillin-susceptible coagulase-negative Staphylococcus after 18 hrs by NCCLS agar dilution method; how it was run: as §2
[8] = system: Moraxella catarrhalis; experiment: Antibacterial activity against Moraxella catarrhalis clinical isolate 36 after 18 hrs by NCCLS agar dilution method; conditions: clinical isolate 36, 18 h; how it was run: as §1
[9] = system: Moraxella catarrhalis; experiment: Antibacterial activity against Moraxella catarrhalis clinical isolate 112 after 18 hrs by NCCLS agar dilution method; conditions: clinical isolate 112, 18 h; how it was run: as §1
[10] = system: Moraxella catarrhalis; experiment: Antibacterial activity against Moraxella catarrhalis ATCC 8176 after 18 hrs by NCCLS agar dilution method; conditions: ATCC 8176, 18 h; how it was run: as §1
[11] = system: Streptococcus pneumoniae; experiment: Antibacterial activity against penicillin-resistant Streptococcus pneumoniae after 18 hrs by NCCLS agar dilution method
How it was run: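 Agar dilution was run on Mueller-Hinton agar supplemented with 5% sheep blood, with drug dilutions from 0.12 to 64 µg/ml. Test compounds were dissolved in 80% DMSO in water. Final inoculum was 10^7 CFU/ml, incubated at 35 °C for 18 h. MIC was the lowest concentration preventing visible growth.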

[12] = system: Moraxella catarrhalis; experiment: Antibacterial activity against Moraxella catarrhalis clinical isolate 255 after 18 hrs by NCCLS agar dilution method; conditions: clinical isolate 255, 18 h; how it was run: as §1
[13] = system: Staphylococcus aureus; experiment: Antibacterial activity against methicillin-resistant Staphylococcus aureus after 18 hrs by NCCLS agar dilution method; how it was run: as §2
[14] = system: Moraxella catarrhalis; experiment: Antibacterial activity against Moraxella catarrhalis clinical isolate 3447 after 18 hrs by NCCLS agar dilution method; conditions: clinical isolate 3447, 18 h; how it was run: as §1
[15] = system: Enterococcus; experiment: Antibacterial activity against vancomycin-susceptible Enterococcus after 18 hrs by NCCLS agar dilution method; how it was run: as §2
[16] = system: Enterococcus; experiment: Antibacterial activity against vancomycin-resistant Enterococcus after 18 hrs by NCCLS agar dilution method; how it was run: as §2
[17] = system: Moraxella catarrhalis; experiment: Antibacterial activity against Moraxella catarrhalis clinical isolate 138 after 18 hrs by NCCLS agar dilution method; conditions: clinical isolate 138, 18 h; how it was run: as §1
[18] = system: Haemophilus influenzae; experiment: Antibacterial activity against Haemophilus influenzae ATCC 49247 after 18 hrs by NCCLS agar dilution method; conditions: ATCC 49247, 18 h; how it was run: as §1
[19] = system: Staphylococcus aureus; experiment: Antibacterial activity against methicillin-susceptible Staphylococcus aureus after 18 hrs by NCCLS agar dilution method; how it was run: as §2
[20] = system: Moraxella catarrhalis; experiment: Antibacterial activity against Moraxella catarrhalis clinical isolate 125 after 18 hrs by NCCLS agar dilution method; conditions: clinical isolate 125, 18 h; how it was run: as §1
[21] = system: Streptococcus pneumoniae; experiment: Ratio of PH084 MIC to compound MIC for penicillin-resistant Streptococcus pneumoniae
[22] = system: Enterococcus; experiment: Ratio of PH084 MIC to compound MIC for vancomycin-susceptible Enterococcus
[23] = system: Streptococcus pneumoniae; experiment: Ratio of linezolid MIC to compound MIC for penicillin-resistant Streptococcus pneumoniae
[24] = system: Moraxella catarrhalis; experiment: Ratio of linezolid MIC to compound MIC for Moraxella catarrhalis ATCC 8176
[25] = system: Staphylococcus; experiment: Ratio of linezolid MIC to compound MIC for methicillin-susceptible coagulase-negative Staphylococcus
[26] = system: Staphylococcus aureus; experiment: Ratio of linezolid MIC to compound MIC for methicillin-susceptible Staphylococcus aureus
[27] = system: Staphylococcus aureus; experiment: Ratio of PH084 MIC to compound MIC for methicillin-susceptible Staphylococcus aureus
[28] = system: Staphylococcus aureus; experiment: Ratio of PH027 MIC to compound MIC for methicillin-susceptible Staphylococcus aureus
[29] = system: Streptococcus pneumoniae; experiment: Ratio of PH027 MIC to compound MIC for penicillin-resistant Streptococcus pneumoniae
[30] = system: Staphylococcus; experiment: Ratio of PH027 MIC to compound MIC for methicillin-susceptible coagulase-negative Staphylococcus
[31] = system: Enterococcus; experiment: Ratio of linezolid MIC to compound MIC for vancomycin-susceptible Enterococcus
[32] = system: Staphylococcus; experiment: Ratio of PH084 MIC to compound MIC for methicillin-susceptible coagulase-negative Staphylococcus
[33] = system: Enterococcus; experiment: Ratio of PH027 MIC to compound MIC for vancomycin-susceptible Enterococcus

| Compound | MIC [1] | MIC [2] | MIC [3] | MIC [4] | MIC [5] | MIC [6] | MIC [7] | MIC [8] | MIC [9] | MIC [10] | MIC [11] | MIC [12] | MIC [13] | MIC [14] | MIC [15] | MIC [16] | MIC [17] | MIC [18] | MIC [19] | MIC [20] | other results |
| --- | --- | --- | --- | --- | --- | --- | --- | --- | --- | --- | --- | --- | --- | --- | --- | --- | --- | --- | --- | --- | --- |
| Cc1cn(C[C@H]2CN(c3ccc(N4CCN(C(=O)CNC(=O)c5cccnc5)CC4)c(F)c3)C(=O)O2)nn1 | 4 µg/mL | 8 µg/mL (≈ 15.3 µM) | 1 µg/mL (≈ 1.91 µM) | > 4 µg/mL | 2 µg/mL (≈ 3.83 µM) | > 64 µg/mL | 1 µg/mL (≈ 1.91 µM) | > 4 µg/mL | 4 µg/mL (≈ 7.65 µM) | 8 µg/mL (≈ 15.3 µM) | 0.25 µg/mL (≈ 0.478 µM) | 4 µg/mL (≈ 7.65 µM) | 1 µg/mL (≈ 1.91 µM) | 8 µg/mL (≈ 15.3 µM) | 1 µg/mL (≈ 1.91 µM) | 1 µg/mL (≈ 1.91 µM) | 4 µg/mL (≈ 7.65 µM) | 8 µg/mL (≈ 15.3 µM) | 1 µg/mL (≈ 1.91 µM) | 4 µg/mL (≈ 7.65 µM) | – |
| O=C(NCC(=O)N1CCN(c2ccc(N3C[C@H](Cn4ccnn4)OC3=O)cc2F)CC1)c1cccs1 | 8 µg/mL | 8 µg/mL (≈ 15.6 µM) | 0.5 µg/mL (≈ 0.974 µM) | 8 µg/mL (≈ 15.6 µM) | 1 µg/mL (≈ 1.95 µM) | > 64 µg/mL | 0.5 µg/mL (≈ 0.974 µM) | 8 µg/mL (≈ 15.6 µM) | 8 µg/mL (≈ 15.6 µM) | 8 µg/mL (≈ 15.6 µM) | 0.5 µg/mL (≈ 0.974 µM) | 8 µg/mL (≈ 15.6 µM) | 0.5 µg/mL (≈ 0.974 µM) | 8 µg/mL (≈ 15.6 µM) | 1 µg/mL (≈ 1.95 µM) | 1 µg/mL (≈ 1.95 µM) | 8 µg/mL (≈ 15.6 µM) | 16 µg/mL (≈ 31.2 µM) | 0.5 µg/mL (≈ 0.974 µM) | 8 µg/mL (≈ 15.6 µM) | – |
| O=C(NCC(=O)N1CCN(c2ccc(N3C[C@H](Cn4ccnn4)OC3=O)cc2F)CC1)c1ccc([N+](=O)[O-])o1 | < 0.25 µg/mL | 1 µg/mL (≈ 1.84 µM) | 0.06 µg/mL (≈ 0.111 µM) | 1 µg/mL (≈ 1.84 µM) | < 0.25 µg/mL | > 64 µg/mL | 0.06 µg/mL (≈ 0.111 µM) | 1 µg/mL (≈ 1.84 µM) | 1 µg/mL (≈ 1.84 µM) | 1 µg/mL (≈ 1.84 µM) | < 0.25 µg/mL | 1 µg/mL (≈ 1.84 µM) | 0.06 µg/mL (≈ 0.111 µM) | 1 µg/mL (≈ 1.84 µM) | 0.25 µg/mL (≈ 0.461 µM) | 0.25 µg/mL (≈ 0.461 µM) | 1 µg/mL (≈ 1.84 µM) | 8 µg/mL (≈ 14.7 µM) | 0.06 µg/mL (≈ 0.111 µM) | 1 µg/mL (≈ 1.84 µM) | Ratio [21]: 4; Ratio [22]: 4; Ratio [23]: 4; Ratio [24]: 8; Ratio [25]: 4; Ratio [26]: 4; Ratio [27]: 4; Ratio [28]: 4; Ratio [29]: 4; Ratio [30]: 4; Ratio [31]: 4; Ratio [32]: 4; Ratio [33]: 4 |
| Cc1cn(C[C@H]2CN(c3ccc(N4CCN(C(=O)CNC(=O)c5ccc([N+](=O)[O-])o5)CC4)c(F)c3)C(=O)O2)nn1 | < 0.25 µg/mL | 1 µg/mL (≈ 1.8 µM) | 0.06 µg/mL (≈ 0.108 µM) | 1 µg/mL (≈ 1.8 µM) | < 0.25 µg/mL | 16 µg/mL (≈ 28.8 µM) | 0.06 µg/mL (≈ 0.108 µM) | 1 µg/mL (≈ 1.8 µM) | 1 µg/mL (≈ 1.8 µM) | 0.5 µg/mL (≈ 0.898 µM) | < 0.25 µg/mL | 1 µg/mL (≈ 1.8 µM) | 0.06 µg/mL (≈ 0.108 µM) | 1 µg/mL (≈ 1.8 µM) | 0.25 µg/mL (≈ 0.449 µM) | 0.5 µg/mL (≈ 0.898 µM) | 1 µg/mL (≈ 1.8 µM) | 2 µg/mL (≈ 3.59 µM) | 0.06 µg/mL (≈ 0.108 µM) | 1 µg/mL (≈ 1.8 µM) | Ratio [21]: 4; Ratio [22]: 4; Ratio [23]: 4; Ratio [24]: 16; Ratio [25]: 4; Ratio [26]: 4; Ratio [27]: 4; Ratio [28]: 4; Ratio [29]: 4; Ratio [30]: 4; Ratio [31]: 4; Ratio [32]: 4; Ratio [33]: 4 |
